# Test results published in ChEMBL document CHEMBL4382230, “Structure-activity relationships, biological evaluation and structural studies of novel pyrrolonaphthoxazepines as antitumor agents” (Eur J Med Chem, 2019).
# Activity calls are given as the source filed them. No cut-off for these calls is given here.
# How the values were obtained:
# [1] = test system: HL-60; assay: Cytotoxicity against human HL60 cells assessed as reduction in cell viability after 72 hrs by alamar blue assay; type: functional, cell-based; conditions: HL-60, 72 h
# In short: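 HL-60 at 300,000 cells/ml treated in triplicate with compound or vehicle (0.1% v/v DMSO) for 72 h. Cells then incubated in 10% (v/v) AlamarBlue and fluorescence read at excitation 544 nm, emission 590 nm. IC50 is the mean of at least three separate determinations.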
# [2] = test system: GISTT1; assay: Cytotoxicity against human GISTT1 cells assessed as reduction in cell viability at 1 uM after 48 hrs by alamar blue assay; type: functional, cell-based
# In short: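 GIST-T1 seeded at 4000 cells/well, exposed to 1 or 10 μM for 48 h; viability read by AlamarBlue.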
# [3] = test system: HL-60; assay: Cell cycle arrest in human HL60 cells assessed as accumulation of cells at G2/M phase at 10 uM after 24 hrs by propidium iodide staining-based flow cytometric analysis; type: functional
# In short: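 HL-60 exposed to 10 μM for 24 h, vehicle 0.1% DMSO. Cells plated at 2×10^5 cells/mL, stained in PBS with 0.1% sodium citrate, 0.1% NP40 and propidium iodide for 30 min at room temperature in the dark. DNA content by flow cytometry; G2/M fraction reported.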
# [4] = molecular target: T1, Tubulin (Homo sapiens) (UniProt P68371+Q9H4B7+P0DPH7+P68366+Q13509+Q71U36+P04350+Q3ZCM7+P07437+P68363+Q9BQE3+Q6PEY2+Q13885+Q9BVA1+Q9BUF5); assay: Inhibition of tubulin (unknown origin) polymerization at 27.5 uM measured over 70 mins by turbidity method; type: protein-complex assay
# In short: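 Tubulin at 25 µM in GAB buffer (10 mM sodium phosphate, 30% glycerol, 1 mM EGTA, 6 mM MgCl2, 1 mM GTP, pH 6.7) with 27.5 µM compound or DMSO vehicle. Turbidity is read at 355 nm for 70 min at 37 °C. Data are normalized to the initial stable absorbance plateau to correct for compound absorbance.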
# [5] = test system: A2780; assay: Cytotoxicity against human A2780 cells after 48 hrs by MTT assay; type: functional, cell-based; conditions: A2780, 48 h
# In short: (§1)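 Cells seeded at 12,000 to 17,000 per well depending on line, incubated overnight, then given serial dilutions of ligand for 48 h. MTT at 2.5 mg/mL added for 4 h at 37 °C, formazan solubilized overnight (10% SDS, 45% dimethylformamide, pH 5.5), absorbance read at 595/690 nm. IC50 from log-dose response curves; mean ± SE of three independent assays.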
# [6] = test system: NIH3T3; assay: Cytotoxicity against mouse NIH/3T3 cells after 48 hrs by MTT assay; type: cell-based; conditions: NIH3T3, 48 h; in short: as §1
# [7] = test system: NIH3T3; assay: Cytotoxicity against mouse NIH/3T3 cells harboring MDR G185 after 48 hrs by MTT assay; type: functional, cell-based; conditions: NIH3T3, 48 h; in short: as §1
# [8] = Ratio of IC50 for mouse NIH/3T3 cells harboring MDR G185 to IC50 for mouse NIH/3T3 cells
# In short: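 Relative resistance: IC50 in the P-gp overexpressing resistant line divided by IC50 in the parental line. Both IC50s came from the 48 h MTT assay (serial dilutions, absorbance at 595/690 nm, log-dose response curves, three independent assays).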
# [9] = test system: PC-9; assay: Induction of apoptosis in human PC9 cells assessed as increase in p21 expression at 10 uM after 18 hrs by Western blot analysis; type: functional, cell-based
# In short: (§2)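 PC9 and HCC827 maintained in DMEM with 10% FBS, then exposed to 10 μM compound for 18 h in 5% serum. Caspase 3 activation and cell cycle proteins examined by western blot.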
# [10] = test system: PC-9; assay: Induction of apoptosis in human PC9 cells assessed as reduction in cyclin D1 expression at 10 uM after 18 hrs by Western blot analysis; type: functional, cell-based; in short: as §2
# [11] = test system: HCC827; assay: Induction of apoptosis in human HCC827 cells assessed as increase in caspase-3 expression at 10 uM after 18 hrs by Western blot analysis; type: functional, cell-based; in short: as §2
# [12] = test system: NCI-H929; assay: Cytotoxicity against human NCI-H929 cells after 48 hrs by MTT assay; type: functional, cell-based; conditions: NCI-H929, 48 h
# In short: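 Cells (NCI-H929 in RPMI-1640 GlutaMAX; SCC4 in DMEM GlutaMAX; 10% FBS, 37 °C, 5% CO2) treated with increasing concentrations for 48 h. IC50 is the mean of three independent experiments.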
# [13] = test system: NCI-H929; assay: Induction of apoptosis in human NCI-H929 cells at 500 nM after 48 hrs by Annexin V/propidium iodide staining-based flow cytometric analysis relative to control; type: functional
# In short: (§3)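 Seeding density: NCI-H929 and Ca9.22 at 30×10^4 cells/mL, SCC4 at 15×10^4 cells/mL. Cells exposed 48 h to compound (500 nM; 50 μM in SCC4 for one compound) or vehicle (1% EtOH v/v). Annexin V/PI staining, flow cytometry, 10,000 cells gated on vehicle-treated cells. Three independent experiments, mean ± S.E.M, T-test.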
# [14] = test system: Ca9-22; assay: Induction of apoptosis in human Ca9-22 cells at 500 nM after 48 hrs by Annexin V/propidium iodide staining-based flow cytometric analysis relative to control; type: functional, cell-based; in short: as §3
# [15] = test system: HL-60; assay: Induction of autophagy in serum starved human HL60 cells assessed as increase in LC3B-2 levels at 10 uM after 105 mins by immunoblot analysis; type: functional, cell-based
# In short: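 HL-60 in serum-supplemented RPMI 1640, or starved in Earle's Balanced Salts for 15 min beforehand, then treated with 10 μM compound with or without 40 μM chloroquine for 1 h 45 min or 16 h. LC3B-II measured by immunoblot, densitometry normalized to actin, three independent experiments, Student's T-test.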
# [16] = Chemical stability of compound in pH 3 aqueous solution assessed as compound remaining after 24 hrs by HPLC analysis; type: physicochemical; conditions: read-out: Stability
# [17] = molecular target: T1, Tubulin (Homo sapiens); assay: Displacement of podophyllotoxin from tubulin (unknown origin) by ultracentrifugation method; type: protein-complex assay
compound,measurement,setting,value
CC(=O)OC1=C(c2cccc3ncccc23)Oc2cc3ccccc3cc2-n2cccc21,IC50,[1],0.294 µM
same,Activity,[2],Active
same,Activity,[3],Active
same,inhibition,[4],Active
same,IC50,[5],0.08 µM
same,IC50,[6],0.042 µM
same,IC50,[7],0.084 µM
same,Ratio IC50,[8],2
same,Activity,[9],Active
same,Activity,[10],Active
same,Activity,[11],Active
same,IC50,[12],0.363 µM
same,Activity,[13],>40%
same,Activity,[14],inactive
same,Activity,[15],Active
same,remaining at 24 h,[16],65%
same,inhibition,[17],Active
